High-throughput results from PubChem BioAssay.
Only some compounds are listed: those with a hit (about 3.5% of all), similar ones and a draw of the others.
MrgX1 antagonist: antagonists of human MrgX1 receptor; MRGX1-HEK293 calcium flux, Fluo-4, BAM8-22 antagonism; stronger effect = lower value; B-score at 10 µM; 1.3% of 310,000 active;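 active = calcium-response B-score plate-corrected more than 3 library SD below zero, starting fluorescence within 5 deviations, no agonist response on first addition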;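 also: peak minus trough fluorescence over baseline after final BAM8-22 challenge near maximal dose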
Target sequence (Q96LB2 whole entry, looked up): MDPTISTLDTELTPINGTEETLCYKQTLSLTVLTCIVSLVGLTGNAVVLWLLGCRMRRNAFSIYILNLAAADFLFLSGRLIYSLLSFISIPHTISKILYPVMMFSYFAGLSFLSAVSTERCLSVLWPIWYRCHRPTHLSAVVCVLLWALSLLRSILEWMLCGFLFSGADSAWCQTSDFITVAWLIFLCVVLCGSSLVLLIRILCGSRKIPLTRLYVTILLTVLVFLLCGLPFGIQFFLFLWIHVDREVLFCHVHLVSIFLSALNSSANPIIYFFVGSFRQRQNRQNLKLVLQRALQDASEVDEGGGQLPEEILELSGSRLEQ
MrgX1 allo act: human MrgX1 positive allosteric modulation, primary screen; Q96LB2; MrgX1-HEK293, Fluo-4 calcium flux, FDSS; stronger effect = higher value; B-score at 10 µM; 0.63% of 310,000 active; AID 588675;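 active = plate-corrected calcium response at least 3 library SD above typical, normal starting fluorescence, not activating the receptor alone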;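 also: compound read alongside a low EC10 to EC30 dose of BAM8-22 agonist; peak minus trough fluorescence over baseline measured at the second addition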
RGS4 act: potentiators or activators of RGS4; HEK293 M3R/inducible RGS4, carbachol calcium flux Fluo4; stronger effect = lower value; B-score at 10 µM; 0.92% of 310,000 active; AID 463111;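 active = B-score of the integrated calcium signal more than 4 SD below the library mean, with starting fluorescence not abnormally high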;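 also: negative B-score means reduced calcium response which marks RGS4 activation or potentiation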
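test system = HEK293 cells with stable M3R and inducible RGS4 | schedule = recording 10 s baseline at 1 Hz, 100 s post-agonist | technique = Fluo4-AM (2 µM) calcium-flux fluorescence, kinetic read | measure = Agonist-evoked peak-minus-minimum fluorescence over baseline, integrated ratio, B score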
MrgX1 agonist: human MrgX1 receptor agonism, primary screen. Q96LB2. B-score at 10 µM. MrgX1-HEK293 cells, Fluo-4 calcium fluorescence, agonist mode; stronger effect = higher value. AID 588627. 0.44% of 310,000 active;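 active = calcium response B-score plate-corrected fluorescence ratio at least 3 library SD, with starting fluorescence B-score inside 5 SD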
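times = overnight plating, then 30 min 37 °C plus 30 min room-temperature dye loading | assay system = stable human MrgX1 HEK293 cell line | input = fifteen thousand cells per well | signal = kinetic calcium dye fluorescence, Fluo-4 NW | dosing = compound delivered in addition one of three | read-out = B-scored fluorescence response ratio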
RGS4 inh: human RGS4 inhibition; P49798; HEK293 M3R/RGS4 inducible, Fluo-4 calcium flux; stronger effect = higher value; triggered by carbachol at its EC20; B-score at 10 µM; 0.45% of 310,000 active; AID 463165;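 active = B-score, a plate-corrected calcium signal, over three deviations above library mean, with baseline fluorescence within five deviations of library mean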;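 also: RGS4 expression induced by doxycycline in cells with stable M3 receptor; B-score is computed from the integrated fluorescence ratio over baseline after carbachol; higher B-score means a larger calcium signal and so more RGS4 inhibition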
RGS4 block valid: RGS4 inhibitor validation; shares compounds with RGS4 inh; HEK293 M3R/RGS4, carbachol calcium Fluo-4 fluorescence; carbachol added at its EC20; 0 = buffer wells, 100 = carbachol control; calcium response, % at 10 µM; 65% of 1,700 active;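 active = duplicate-averaged calcium response above the buffer-only control mean plus 5 SD of those controls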;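 also: integrated fluorescence ratio F max minus min over baseline F0; higher response in RGS4-induced cells means RGS4 inhibition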
M3R Ca ctr: non-induced cell nonspecific activity of RGS4 inhibitors. activity (percent), % at 10 µM. 20% of 1,900 active. shares compounds with RGS4 inh. HEK293 M3R non-induced, carbachol calcium Fluo-4; submaximal (EC20) carbachol stimulus; buffer wells 0%, carbachol control wells 100%; call rule not given here;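 also: RGS4 induction absent so cells express M3R without RGS4; higher means more calcium signal and flags a non-specific hit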
M3R basal Ca ctr: second RGS4 inhibitor counter-screen in uninduced cells lacking carbachol; shares compounds with RGS4 inh; calcium response (agonist-mode artifact), % at 10 µM; 22% of 1,900 active; AID 493001; HEK293 M3R/RGS4 non-induced, Fluo-4 calcium, no carbachol; normalised: buffer wells 0%, carbachol wells 100%;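 active = duplicate-averaged calcium rise in uninduced cells above buffer wells' mean plus 5 SD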
Starred values were filed as active, the others as inactive; i = inactive; . = no result given.

SMILES | MrgX1 antagonist | MrgX1 allo act | RGS4 act | MrgX1 agonist | RGS4 inh | RGS4 block valid | M3R Ca ctr | M3R basal Ca ctr
O=C(NCc1ccccc1)C(c1ccc(F)cc1)N(C(=O)c1csnn1)C1CCCC1 (stereo unspecified) | i | i | i | i | i | . | . | .
CCSc1n[nH]c2nc3c(c(=O)n12)C1(CCCCC1)Cc1ccccc1-3 | i | i | i | i | i | . | i | i
Cc1ccc(S(=O)(=O)Nc2c(NC3CCCCC3)c3ccccc3oc2=O)c(C)c1 | i | i | i | i | i | . | . | .
CN(C)C=NC(=O)c1ccc(N2CCN(c3ncc(C(F)(F)F)cc3Cl)CC2)cc1 | i | i | i | i | 8.24* | 18.0%* | i | i
CC1(CO)COC(c2ccccc2)=N1 (stereo unspecified) | i | i | i | i | i | . | . | .
c1ccc(-c2ccc(OCCCNC3CCCC3)cc2)cc1 | i | i | i | i | i | . | . | .
CN(C)c1ccc(C(C[N+](=O)[O-])c2c(N)n(C)c(=O)n(C)c2=O)c(F)c1C#N (stereo unspecified) | i | i | i | 31.2* | 22.1* | 62.0%* | i | i
Cc1ccc(C)c(CN2CCC(CNC(=O)Nc3ccc(Cl)cc3)CC2)c1 | i | i | i | i | i | . | . | .
FC(F)(F)c1ccc(N=Cc2sc(N3CCOCC3)nc2-c2ccccc2)cc1 | i | i | i | i | 5.55* | 5.5%* | i | i
CCOc1ccccc1NC(=O)C1CCN(C(=O)c2cccs2)CC1 | i | i | i | i | i | . | . | .
O=C(COC(=O)/C=C/c1ccccc1Cl)NC1CCCCCC1 | i | i | i | i | i | . | . | .
COc1ccc(C2=C/C(=C/c3cccnc3)C(=O)O2)cc1OC | i | i | i | i | i | . | . | .
CC(C)c1ccc2[nH]c3c(c2c1)[C@@H]1CCN2C(=O)CCC[C@H](C3)[C@H]12 | i | i | i | i | i | . | . | .
Cc1cc(Nc2ccccc2)n2nc(C)c(-c3ccccc3)c2n1 | i | i | i | i | i | i | i | i
CCOc1cccc(-c2c(C(=O)N/N=C/c3cccnc3)nnn2-c2nonc2N)c1 | i | i | i | i | i | i | i | i
Cc1nnc(N2CCC(C(=O)N3CCCCC3)CC2)c2nn(-c3ccc(Cl)cc3)c(C)c12 | i | i | i | i | i | . | . | .
O=C(Nc1ccc(N2CCN(Cc3ccccc3)CC2)cc1)c1ccco1 | i | i | i | i | i | . | . | .
Cc1noc(NS(=O)(=O)c2ccc(N/C=C\C(=O)c3cccc4ccccc34)cc2)c1C | i | i | i | i | 5.92* | i | i | i
COC(=O)c1cc(C)nc2c1C(=O)C(=O)C=C2N1CCOCC1 | i | i | i | i | 21.4* | 34.0%* | i | i
Cc1ccc([N+](=O)[O-])cc1N(CC(=O)Nc1ccc(S(=O)(=O)Nc2cccc(C(F)(F)F)c2)cc1)S(C)(=O)=O | i | i | i | i | 7.24* | 22.0%* | i | i
O=C(CCNC(=O)c1ccccc1Cl)NCC(c1ccc(F)cc1)N1CCOCC1 (stereo unspecified) | i | i | i | i | i | . | . | .
CCOC(=O)[C@@H]1[C@H]2COc3ccccc3[C@@H]2N2C(=O)N(c3ccc(Cl)cc3)C(=O)[C@]12C | i | i | i | i | i | i | i | i
CSc1n[nH]c2nc3c(c(=O)n12)C1(CCCCC1)Cc1ccccc1-3 | i | i | i | i | 4.67* | 12.5%* | i | i
CCOc1ccc(-c2nnc(SCC(=O)Nc3ccc4c(c3)c3ccccc3n4CC)n2N)cc1 | i | i | i | i | i | i | i | i
